Results: ChEMBL document CHEMBL4602675, “The Marine Natural Product Manzamine A Inhibits Cervical Cancer by Targeting the SIX1 Protein” (J Nat Prod, 2020)
The source made the active and inactive calls. The rule behind the calls is not given here.

Legend:
C-33-A [1] = assay: Antiproliferative activity against human C33A cells assessed as reduction in cell viability after 48 hrs by CellTiter-Glo assay; assay type: functional, cell-based
Procedure, shortened: (§1)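 ATP-based luminescent viability readout. Cells were grown in DMEM with 10% FBS, 2 mM L-glutamine and penicillin-streptomycin at 37 °C, 5% CO2. 2 × 10^4 cells/well were seeded, then exposed the next day to 0–40 μM for 24, 48 or 72 h. % viability = 100 × treated/control. IC50 was fitted from a sigmoid dose-response curve. Run at least three times in quadruplicate; mean ± SEM.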

HeLa [2] = assay: Antiproliferative activity against human HeLa cells assessed as reduction in cell viability after 48 hrs by CellTiter-Glo assay; assay type: functional, cell-based; procedure, shortened: as §1
SiHa [3] = assay: Antiproliferative activity against human SiHa cells assessed as reduction in cell viability after 48 hrs by CellTiter-Glo assay; assay type: functional, cell-based; procedure, shortened: as §1
SiHa [4] = assay: Antiproliferative activity against human SiHa cells assessed as reduction in cell viability after 72 hrs by CellTiter-Glo assay; assay type: functional, cell-based; procedure, shortened: as §1
C-33-A [5] = assay: Inhibition of colony formation in human C33A cells at 2 to 4 uM afer 1 week by crystal violet staining based assay; assay type: functional, cell-based
Procedure, shortened: (§2)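 Cells were grown in DMEM with 10% FBS, seeded at 1 × 10^3 cells/ml in six-well plates, incubated overnight, then exposed to 2 or 4 μM at 37 °C under 5% CO2 for one week. Colonies were fixed with 4% paraformaldehyde, stained with 0.5% crystal violet and photographed.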

HeLa [6] = assay: Inhibition of colony formation in human HeLa cells at 2 to 4 uM afer 1 week by crystal violet staining based assay; assay type: functional, cell-based; procedure, shortened: as §2
SiHa [7] = assay: Cell cycle arrest in human SiHa cells assessed as accumulation at G2/M phase at 4 uM after 48 hrs by propidium iodide staining based flow cytometric analysis (reference value: 14.7%); assay type: functional
Procedure, shortened: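 Cells in DMEM with 10% FBS, 2 mM L-glutamine, pen-strep, 37 °C, 5% CO2; seeded and left overnight, then treated at 4 μM with DMSO as control. Harvested by trypsin at 24, 48 or 72 h, fixed in chilled 70% ethanol 30 min on ice, RNase A (1 mg/mL) 30 min at room temperature, PI (20 μg/mL). Flow cytometry, ≥10 000 events, G0/G1, S, G2/M fractions; mean ± SEM.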

HeLa [8] = assay: Cell cycle arrest in human HeLa cells assessed as accumulation at G0/G1 phase at 4 uM after 24 hrs by propidium iodide staining based flow cytometric analysis (reference value: 69.4%); assay type: functional
Procedure, shortened: (§3)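 Cells in DMEM/10% FBS at 37 °C, 5% CO2 were given 4 μM for 24, 48 or 72 h, with DMSO as control. After trypsinization they were fixed in chilled 70% ethanol on ice for 30 min, treated with RNase A (1 mg/mL) for 30 min at room temperature, and stained with PI (20 μg/mL). At least 10 000 events were read by flow cytometry to give sub-G1, G0/G1, S and G2/M fractions; mean ± SEM.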

HeLa [9] = assay: Cell cycle arrest in human HeLa cells assessed as accumulation at G0/G1 phase at 4 uM after 72 hrs by propidium iodide staining based flow cytometric analysis (reference value: 76.4%); assay type: functional; procedure, shortened: as §3
C-33-A [10] = assay: Induction of apoptosis in human C33A cells assessed as late apoptotic cells at 4 uM after 48 hrs by Annexin V-FITC/PI double staining based flow cytometric analysis (reference value: 2.5%); assay type: functional
C-33-A [11] = assay: Induction of apoptosis in human C33A cells assessed as necrotic cells at 4 uM after 48 hrs by Annexin V-FITC/PI double staining based flow cytometric analysis (reference value: 1.9%); assay type: functional
SiHa [12] = assay: Induction of apoptosis in human SiHa cells assessed as viable cells at 4 uM after 24 hrs by Annexin V-FITC/PI double staining based flow cytometric analysis (reference value: 90.8%); assay type: functional; settings: read-out: Activity
Ca-Ski = assay: Induction of apoptosis in human CaSki cells assessed as viable cells at 4 uM after 24 hrs by Annexin V-FITC/PI double staining based flow cytometric analysis (reference value: 84%); assay type: functional; settings: read-out: Activity
[13] = molecular target: Protein E6 (Human papillomavirus 16) (UniProt P03126); assay: Inhibition of Human papillomavirus type16 derived E6 in human SiHa cells assessed as increase in p21 protein expression at 2 to 4 uM after 48 hrs by Western blot analysis; assay type: cell-based
Procedure, shortened: (§4)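 Cells were seeded at 1 × 10^6 per 100 mm dish and treated next day with 2 or 4 μM for 48 h. They were trypsinised, PBS-washed and lysed in RIPA with protease inhibitors. Equal protein was run on SDS-PAGE and transferred to PVDF. Primary antibodies were used at 1:500, with BSA 3% for blocking and antibodies for CK2α, Rb and pRb, otherwise 5% milk in TBST. HRP secondary at 1:2000, chemiluminescence detection.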

[14] = molecular target: T1, Protein E7 (Human papillomavirus 16) (UniProt P03129); assay: Inhibition of Human papillomavirus type16 derived E7 in human SiHa cells assessed as decrease in cyclin-D1 protein expression at 2 to 4 uM after 48 hrs by Western blot analysis; assay type: cell-based; procedure, shortened: as §4
T1 sequence (whole entry): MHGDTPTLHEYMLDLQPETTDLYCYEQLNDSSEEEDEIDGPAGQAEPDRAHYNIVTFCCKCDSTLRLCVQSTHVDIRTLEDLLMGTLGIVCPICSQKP

[15] = molecular target: Protein E6 (Human papillomavirus 16) (UniProt P03126); assay: Inhibition of Human papillomavirus type16 derived E6 in human CaSki cells assessed as increase in p53 protein expression at 2 to 4 uM after 48 hrs by Western blot analysis; assay type: cell-based; settings: Ca-Ski; procedure, shortened: as §4
[16] = molecular target: Protein E6 (Human papillomavirus 16) (UniProt P03126); assay: Inhibition of Human papillomavirus type16 derived E6 in human CaSki cells assessed as increase in p21 protein expression at 2 to 4 uM after 48 hrs by Western blot analysis; assay type: cell-based; settings: Ca-Ski; procedure, shortened: as §4
[17] = molecular target: T2, Homeobox protein SIX1 (Homo sapiens) (UniProt Q15475); assay: Inhibition of SIX1 in human CaSki cells at 2 to 4 uM after 48 hrs by Western blot analysis; assay type: cell-based; settings: Ca-Ski; procedure, shortened: as §4
T2 sequence (whole entry): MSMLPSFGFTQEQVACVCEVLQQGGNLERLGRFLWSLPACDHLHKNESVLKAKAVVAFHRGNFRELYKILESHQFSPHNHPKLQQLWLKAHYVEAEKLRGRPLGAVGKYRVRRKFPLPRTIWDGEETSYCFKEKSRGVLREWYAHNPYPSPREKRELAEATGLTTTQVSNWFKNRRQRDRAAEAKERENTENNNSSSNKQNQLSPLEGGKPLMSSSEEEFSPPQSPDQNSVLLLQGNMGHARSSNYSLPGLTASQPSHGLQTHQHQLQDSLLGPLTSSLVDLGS

[18] = molecular target: Casein kinase II subunit alpha (Homo sapiens) (UniProt P68400); assay: Potency index, ratio for inhibition activity of apigenin to test compound for inhibition of CK2alpha in human SiHa cells after 48 hrs by Western blot analysis; assay type: cell-based
Procedure, shortened: (§5)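 Cells plated at 1 × 10^6 per 100 mm dish and treated next day for 48 h with test compound (2 or 4 μM) or apigenin (10, 20 or 40 μM). RIPA lysates with protease inhibitors; equal protein loaded for SDS-PAGE, then PVDF transfer. Blocked in 5% milk/TBST (3% BSA for CK2α); anti-SIX1 or anti-CK2α 1:500, HRP secondary 1:2000; chemiluminescent detection.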

[19] = molecular target: T2, Homeobox protein SIX1 (Homo sapiens); assay: Potency index, ratio for inhibition activity of apigenin to test compound for inhibition of SIX1 in human HeLa cells after 48 hrs by Western blot analysis; assay type: cell-based; procedure, shortened: as §5

Sequence of Protein E6 (Human papillomavirus 16) (P03126 whole entry): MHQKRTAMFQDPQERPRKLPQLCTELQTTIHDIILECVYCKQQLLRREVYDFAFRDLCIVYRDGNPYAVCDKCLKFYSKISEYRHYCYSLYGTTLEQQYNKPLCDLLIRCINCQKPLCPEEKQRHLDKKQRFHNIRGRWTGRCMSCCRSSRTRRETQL
Sequence of Casein kinase II subunit alpha (Homo sapiens) (P68400 whole entry, looked up): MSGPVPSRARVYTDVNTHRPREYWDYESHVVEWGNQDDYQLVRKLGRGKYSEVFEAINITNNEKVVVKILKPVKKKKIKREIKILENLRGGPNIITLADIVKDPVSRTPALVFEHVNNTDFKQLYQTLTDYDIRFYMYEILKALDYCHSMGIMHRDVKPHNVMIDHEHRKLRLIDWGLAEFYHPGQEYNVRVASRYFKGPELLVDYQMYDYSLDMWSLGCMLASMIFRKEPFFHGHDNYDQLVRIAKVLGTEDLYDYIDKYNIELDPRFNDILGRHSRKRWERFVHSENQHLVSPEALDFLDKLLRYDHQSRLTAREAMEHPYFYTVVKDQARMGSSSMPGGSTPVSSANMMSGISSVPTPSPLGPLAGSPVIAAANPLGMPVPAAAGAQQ

In the case of O[C@]12C=C(c3nccc4c3[nH]c3ccccc34)[C@@H]3CCN(CCCC/C=C\CC1)C[C@@]31C[C@@H]3/C=C\CCCCN3[C@H]12 [MANZAMINE A], the IC50 (C-33-A [1]) is reported as 2.1 µM, the IC50 (HeLa [2]) is reported as 4 µM and the IC50 (SiHa [3]) is reported as 9.9 µM. For the same compound, the IC50 (SiHa [4]) was 4.1 µM, the inhibition (C-33-A [5]) was “Active” and the inhibition (HeLa [6]) was “Active”. For the same compound, the Activity (SiHa [7]) was 8.2%, the Activity (HeLa [8]) was 74.7% and the Activity (HeLa [9]) was 49.1%. The Activity (C-33-A [10]) was 15.7%, the Activity (C-33-A [11]) was 11.1% and the viability at 4 µM (SiHa [12]) was 82.5%. For the same compound, the viability at 4 µM (Ca-Ski) was 81.4%, the inhibition [13] was “Active” and the inhibition [14] was “Active”. The inhibition [15] was “Active”, the inhibition [16] was “Active” and the inhibition [17] was “Active”. The Ratio [18] was 10 and the Ratio [19] was 10.
